Measurements gathered from unrelated publications.
Compare with care: the assays were run in different laboratories.
Read-out: cell growth or viability

SMILES | cell line | assay | conditions | endpoint | result
COc1ccc(C2=Nn3c(NN=C4C(=O)Nc5ccc(OC)cc54)nnc3SC2)cc1 | UACC-257 | SRB | 10 µM | inhibition | 20%
COc1ccc(-c2ccc(-c3ccc(C(=N)N)nc3)s2)cc1 | SNB-75 | SRB | – | GI50 | 1.55 µM
Cc1cc(C)n(C(=S)[S][Au][PH](CCCCCC[PH]([Au][S]C(=S)n2nc(C)cc2C)(c2ccccc2)c2ccccc2)(c2ccccc2)c2ccccc2)n1 | HCC 2998 | – | – | GI50 | 0.252 µM
Cc1ccc(C)c(COc2cc(NC(=O)c3ccc4c(c3)OCO4)ccc2N(C)S(C)(=O)=O)c1 | HCC 2998 | SRB | 48 h | GI50 | 0.12 µM
S=C([S][Au-][P+](CCCCCC[P+]([Au-][S]C(=S)n1cccn1)(c1ccccc1)c1ccccc1)(c1ccccc1)c1ccccc1)n1cccn1 | HCC 2998 | – | – | GI50 | 0.759 µM
COc1cc(-c2cn(-c3ccccc3)nn2)cc(OC)c1OC | CCRF-CEM | – | 48 h | CC50 | 34.6 µM
COc1cc(-c2ccc(-c3ccc(C(=N)N)nc3)s2)cc(OC)c1OC | SNB-75 | SRB | – | GI50 | 1.5 µM
CC(C)C[C@H](NC(=O)[C@H](Cc1ccccc1)NC(=O)c1cnccn1)B(O)O | OCI-AML-5 | ATP luminescence | – | IC50 | 0.018 µM
COc1cccc(Oc2ccccc2NC(=O)CNC(=O)c2cccc3ccccc23)c1 | HCC 2998 | SRB | 48 h | GI50 | 1.26 µM
COc1cc(OC)cc(-c2cn(-c3cc(=O)oc4ccc(Br)cc34)nn2)c1 | CCRF-CEM | – | 48 h | CC50 | 10.5 µM
O=C1Nc2ccccc2C1=NNc1nnc2n1N=C(c1ccccc1)CS2 | SNB-75 | SRB | 10 µM | inhibition | 35%
Oc1ccc(Nc2nc(-c3ccc(Cl)cc3)cs2)cc1 | A375M | MTS | 24 h | IC50 | > 100 µM
